Screens: PubChem BioAssay, Sanford-Burnham Center for Chemical Genomics
hIAP block = human IAP inhibitors, primary screen, biochemical, luminescence, uHTS. AID 2544, 2010. 330,000 compounds, 0.12% hits. purified IAP, CDP-Star luminescence, 30 min. Intestinal-type alkaline phosphatase (Homo sapiens), P09923. inhibition, % at 10 µM;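 active = inhibition reaching a set limit with compound at 10 µM in the primary screen, cut at about 35% in these data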
Target sequence (P09923 whole entry, looked up): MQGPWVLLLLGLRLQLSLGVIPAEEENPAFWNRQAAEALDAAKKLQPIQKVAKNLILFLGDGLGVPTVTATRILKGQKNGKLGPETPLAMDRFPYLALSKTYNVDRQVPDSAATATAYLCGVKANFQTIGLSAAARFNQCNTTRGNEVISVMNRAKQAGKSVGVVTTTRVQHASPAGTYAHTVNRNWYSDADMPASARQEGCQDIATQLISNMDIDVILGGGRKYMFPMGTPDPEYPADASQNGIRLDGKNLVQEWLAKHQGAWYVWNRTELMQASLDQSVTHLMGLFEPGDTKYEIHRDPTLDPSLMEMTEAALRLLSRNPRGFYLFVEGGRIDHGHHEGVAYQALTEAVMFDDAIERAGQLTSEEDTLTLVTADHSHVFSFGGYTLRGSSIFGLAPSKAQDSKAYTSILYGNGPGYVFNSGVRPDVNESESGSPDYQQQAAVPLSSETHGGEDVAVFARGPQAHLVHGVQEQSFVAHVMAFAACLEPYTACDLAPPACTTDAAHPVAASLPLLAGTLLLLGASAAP
bIAP inh = bovine intestinal alkaline phosphatase inhibitors, primary screen, selectivity assay for TNAP inhibitor project, biochemical, bovine IAP, CDP-star luminescence; purified bovine IAP, 30 min; inhibition, % at 20 µM; 190,000 tested, under 10 active; AID 1019, 2008;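 active = over 50% inhibition of intestinal alkaline phosphatase at 20 µM in the single-dose screen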
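Assay system – bovine IAP enzyme · Quantity – bovine IAP at 1/65,000,000 final dilution · Detection – CDP-star luminescence signal · Times – 30 min reaction at room temperature · Also added – CDP-star substrate at 30 µM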
mIAP activ = activators of mouse IAP, primary screen, biochemical, luminescence, uHTS | intestinal alkaline phosphatase [Mus musculus] | muIAP, CDP-Star luminescence, 30 min; hits give high values; 1 = vehicle-only enzyme signal, 0 = enzyme-free wells | activation factor at 10 µM | 330,000 compounds, 0.24% hits;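 active = activation factor of at least 2 at 20 µM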
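System: mouse IAP enzyme. Reagent: CDP-Star chemiluminescent phosphatase substrate. Benchmarks: DMSO wells, no-enzyme wells. Times: 30 min enzyme-substrate-compound incubation at room temperature. Detection: luminescence from enzymatic CDP-Star hydrolysis. Doses: test compounds delivered from DMSO solution.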
mIAP inh = inhibitors of mouse IAP, primary screen, biochemical, luminescence, uHTS; intestinal alkaline phosphatase [Mus musculus]; inhibition, % at 10 µM; 330,000 compounds, 0.2% hits; purified mouse IAP, CDP-Star luminescence, 30 min;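 active = inhibition of at least 40% at 10 µM in the primary screen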
bIAP activator = bovine intestinal alkaline phosphatase activators, primary screen, biochemical, bovine IAP, CDP-star luminescence. alkaline phosphatase, intestinal [Bos taurus]. purified bovine IAP, 30 min; hits give high values; fold of DMSO-control signal, blank-subtracted. activation factor at 20 µM. 200,000 compounds, 0.17% hits. AID 1016, 2008;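 active = activation factor of 2 or more at 20 µM, a signal rise over negative controls twice the positive control's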
hIAP act = human IAP activators, primary screen, biochemical, luminescence, uHTS | Intestinal-type alkaline phosphatase (Homo sapiens), P09923 | purified human IAP, CDP-Star luminescence, 30 min; hits give high values; 1 = vehicle-only enzyme, 0 = enzyme-free background | activation factor at 10 µM | 330,000 compounds, 0.16% hits;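 active = activation factor of the enzyme at least 2-fold when tested at 20 µM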
hIAP act confirm = human IAP activators, confirmation, biochemical, luminescence, single concentration, uHTS hits; shares compounds with hIAP act; purified IAP, CDP-Star luminescence, 30 min; hits give low values; activation (%Activity, negative = activation), % at 8.3 µM; 880 compounds, 10% hits; AID 434926, 2010;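 active = at least twofold enzyme activation in any of six single-dose repeats, which the averaged readout prints as negative percent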
Each line names hits and unclear results; the compound was inactive in the other large screens (follow-up assays come after a bar, where shown). Rows were chosen to be rich in hits. Some 0.79% of all compounds tested hit in one or more screens of this group.

Nn1c(SCCOc2ccccc2)nnc1-c1cccnc1	none
Cc1cc2nc3s/c(=C/c4ccc(-c5ccccc5C(=O)O)o4)c(=O)n3c2cc1C	none (no result: bIAP inh, bIAP activator)
Oc1cccc(NC(=S)Nc2ccc(SC(F)F)cc2)c1	none
CN(CC(=O)Nc1ccccc1Sc1ccccc1)Cc1nc2ccccc2c(=O)[nH]1	none
COC(=O)/C=c1/s/c(=C(/C#N)C(=O)N2CCCCC2)n(-c2ccccc2)c1=O	none
c1ccc(-c2nc(NCCCN3CCOCC3)c3ccccc3n2)cc1	hIAP act 2 | hIAP act confirm inactive
CCc1ccccc1N1C(=O)CN(Cc2cc(OC)c(OC)c(OC)c2)C1=S	none (no result: bIAP inh, bIAP activator)
CC1=CC(C)(C)NC(=O)N1c1ccc(C)cc1	none
O=C(/C=C/c1cccs1)NC(=S)NNC(=O)c1ccccc1O	hIAP act 2.37 | hIAP act confirm inactive
O=C(NNS(=O)(=O)c1ccc(F)cc1)c1cnn(-c2ccccc2)c1C(F)(F)F	none (no result: bIAP inh, bIAP activator)
O=C(NNc1ncnc2c1cnn2-c1cccc(Cl)c1)c1ccco1	hIAP act 3.36 (no result: bIAP inh, bIAP activator) | hIAP act confirm inactive
COc1ccc(NCc2ccc(OC)c(OC)c2)cc1	hIAP block 37.8 | hIAP act confirm inactive
COc1ccc(OC)c(C(=O)NC(CC(N)=O)c2ccc(N3CCC(N4CCCC4)CC3)c([N+](=O)[O-])c2)c1 (stereo not drawn)	none (no result: bIAP inh, bIAP activator)
O=C(O)C1C2CCC(O2)C1C(=O)Nc1cnn(Cc2ccccc2)c1 (stereo not drawn)	none
O=C(NCc1ccco1)NCC(F)(F)F	none
COc1ccccc1C(=O)NCC(=O)NNc1ncnc(N)c1[N+](=O)[O-]	hIAP act 2.59 | hIAP act confirm inactive
CCN1c2ccccc2NC2N=C(OC)C(c3ccccc3)C21 (stereo not drawn)	none
COC(=O)/C=C1\N/C(=N/c2nc(C)c3cc(OC)ccc3n2)NC1=O	hIAP act 2.5 (no result: bIAP inh, bIAP activator) | hIAP act confirm inactive
O=C(CCn1cnc2ccccc2c1=O)Nc1ccc2c(c1)OCCO2	none
O=C(CN1CCN(Cc2ccc(F)cc2)CC1)NCCc1ccccc1	none (no result: bIAP inh, bIAP activator)
COc1cccc(NC(=O)CN(C)S(=O)(=O)c2ccc3c(c2)CCC(=O)N3)c1	none (no result: bIAP inh, bIAP activator)
C#CC(CC)(CC)NC(=O)Nc1ccccc1C(=O)OC	hIAP block 39 | hIAP act confirm inactive
CCOC(=O)c1ccc(NC(=O)c2nc[nH]c2C(=O)N[C@@H](CC(C)C)C(=O)OC(C)(C)C)cc1	hIAP act 2.03 (no result: bIAP inh, bIAP activator) | hIAP act confirm inactive
Cc1nn(C(=O)CCC(=O)NCc2cccc(F)c2)c2ccccc12	hIAP block 38.6 (no result: bIAP inh, bIAP activator) | hIAP act confirm inactive
COc1c(-c2ccc(O)c(O)c2)oc2cc(O)cc(O)c2c1=O	hIAP block 59.6 (no result: bIAP inh, bIAP activator) | hIAP act confirm inactive
CCN(CC)S(=O)(=O)c1cc(C(=O)OCC(=O)Nc2cccc(Br)c2)ccc1F	none
COc1ccc(C(=O)NCCCn2ccnc2)cc1	none
NC(=O)c1c(NC(=O)c2ccc(F)cc2)sc2c1CCC2	hIAP block 37 (no result: bIAP inh, bIAP activator) | hIAP act confirm active
COc1cc(C(=O)NNC(=O)c2cc(-c3ccccc3)n[nH]2)cc(OC)c1C	hIAP act 2.5 (no result: bIAP inh, bIAP activator) | hIAP act confirm inactive
COc1cc2c3c([nH]c2cc1F)C(=O)NCC3	none (no result: bIAP inh, bIAP activator)
NS(=O)(=O)c1ccc2nc(NC(=O)c3ccc4ncsc4c3)sc2c1	hIAP block 35.6 (no result: bIAP inh, bIAP activator) | hIAP act confirm inactive
Cc1cc(NC(=O)c2ccc(N3C(=O)C4C5C=CC(C5)C4C3=O)cc2)no1 (stereo not drawn)	hIAP act 3 | hIAP act confirm -161
CCSc1nnc(NC(=O)CSc2sc3c(O)cc(=O)[nH]c3c2C#N)s1	none (no result: bIAP inh, bIAP activator)
COc1ccc(C2c3c(-c4ccccc4O)n[nH]c3C(=O)N2Cc2ccco2)cc1 (stereo not drawn)	hIAP act 2.2 (no result: bIAP inh, bIAP activator) | hIAP act confirm inactive
Cc1cccc(OCC(=O)OC(C)CN2CCCCC2)c1 (stereo not drawn)	none (no result: bIAP inh, bIAP activator)
O=c1cc(-c2ccccc2)[nH]n1-c1nc2ccccc2[nH]1	hIAP act 2 | hIAP act confirm -58
O=C(Nc1ncn[nH]1)c1ccc(Cl)c(S(=O)(=O)N2CCCCCC2)c1	hIAP act 2.37 | hIAP act confirm inactive
COC(=O)[C@H](Cc1ccccc1)NC(=O)NCCc1ccc(F)cc1	none (no result: bIAP inh, bIAP activator)
CN(C)S(=O)(=O)c1cccc(NC(=S)NNC(=O)c2cc3ccccc3cc2O)c1	hIAP act 2.65 (no result: bIAP inh, bIAP activator) | hIAP act confirm inactive
C[C@H](NC(=O)c1nc[nH]c1C(=O)N1CCc2ccccc2C1)C(=O)OC(C)(C)C	hIAP act 2.7 (no result: bIAP inh, bIAP activator) | hIAP act confirm inactive
CCn1c(C)nc2cc(C(=O)N/N=C/c3ccccc3)ccc21	none
Cn1c(Cn2c(=O)sc3ccccc32)nnc1SCC(=O)N1CCN(c2ccccc2)CC1	none
CC(C)(C)N/N=C/c1c(O)n(-c2ccc(Cl)cn2)c(=O)c2ccccc12	hIAP act 2 | hIAP act confirm -93
CS(=O)c1ccccc1COC(=O)Nc1cccc(Cl)c1 (stereo not drawn)	none
Cc1cccc(C)c1NC(=S)NCCSc1ccc(Cl)cc1	none (no result: bIAP inh)
COc1ccc(NC(=O)NNC(=O)c2cc3ccccc3cc2O)cc1	hIAP act 2.34 (no result: bIAP inh, bIAP activator) | hIAP act confirm inactive
CCOC(=O)C1CCN(C(=O)N2CCOCC2)CC1	hIAP act 2 | hIAP act confirm inactive
CSC1=C(C#N)C(c2ccccc2Cl)C(C(C)=O)=C(C)N1 (stereo not drawn)	hIAP block 35 | hIAP act confirm inactive
CC(C)(C)OC(=O)N1CCN(C(=O)c2[nH]cnc2C(=O)Nc2nccs2)CC1	hIAP act 2.2 (no result: bIAP inh, bIAP activator) | hIAP act confirm inactive
CSc1ccc(C(=O)C2CCCN(C(=O)CCc3c(C)nn(C)c3C)C2)cc1 (stereo not drawn)	none (no result: bIAP inh, bIAP activator)
CN(C)c1ccc(N=Nc2ccccc2C(=O)OCC(=O)NC2CCCC2)cc1	hIAP block 40 | hIAP act confirm inactive
CCCCN(CC)C(=O)Cn1cnc2sc(C)c(S(=O)(=O)N3CCC(C)CC3)c2c1=O	none (no result: bIAP inh, bIAP activator)
CC1CCc2nc3ccc(S(=O)(=O)N4CCC(C(=O)NCc5ccccc5Cl)CC4)cc3c(C(=O)O)c2C1 (stereo not drawn)	none (no result: bIAP inh, bIAP activator)
COc1ccc(NC(=O)CN2C(=O)COc3ccc(S(=O)(=O)N4CCCCCC4)cc32)cc1	hIAP block 37 (no result: bIAP inh, bIAP activator) | hIAP act confirm inactive
O=C(NN=Cc1ccc(O)cc1)c1ccccc1NS(=O)(=O)c1cccs1	none (no result: bIAP inh, bIAP activator)
COc1ccc(N=C2SC(C(=O)O)CC(=O)N2Cc2ccc(OC)c(OC)c2)cc1 (stereo not drawn)	none
O=C(Nc1nccs1)c1nc[nH]c1C(=O)N1CCc2ccccc2C1	hIAP act 2.1 (no result: bIAP inh, bIAP activator) | hIAP act confirm inactive
Cc1ccc(NC(=O)CCNS(=O)(=O)c2ccc3[nH]c(=O)oc3c2)c(C)c1	none (no result: bIAP inh, bIAP activator)
CN(CC(=O)Nc1ccccc1Br)C(=O)CNC(=O)c1ccc(Oc2ccccc2)cc1	hIAP block 35.1 (no result: bIAP inh, bIAP activator) | hIAP act confirm inactive
